In brackets after ≈: the same amount, converted by molar mass.
Key:
Vero = assay: Compound was tested for cytotoxicity in Vero cells (concentration required to reduce the OD value by 50% of the control); format: functional; conditions: Chlorocebus sabaeus
How it was run: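 Vero cells (ATCC) seeded at 5 × 10³ cells/well and grown 24 h in EMEM, then exposed to a range of compound concentrations for 3 days at 37 °C, 5% CO₂. MTT added for a further 4 h, formazan dissolved in DMSO, OD read at 540 nm. CC50 is the concentration giving 50% OD reduction versus control. Quadruplicate wells, experiment repeated twice.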

Human alphaherpesvirus 1 = assay: Compound was tested for in vitro antiviral activity against herpes viruses of type 1 (HSV-1,KOS strain) (concentration required to reduce the OD value by 50% of the virus infected control); format: functional, organism-based
How it was run: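 Dye-uptake assay. Vero cells (10⁵ cells/mL) in EMEM with 5% FBS were infected with HSV-1 KOS at 100 PFU/well. After 1 h adsorption, serial 3-fold compound dilutions from 125 μM were added in quadruplicate. After 48 h at 37 °C, neutral red uptake was eluted and read at 550 nm. EC50 derived by quantal probit analysis against virus and cell controls.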

Mus musculus = species: Mus musculus; assay: The total amount of penciclovir recovered in the urine over a 48-h period was determined by HPLC using a C18 reversed-phase column in mouse.; format: ADME, organism-based; conditions: in vivo
How it was run: (§1)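 Urine collected 48 h in metabolic cages over sodium azide, then filtered. Penciclovir quantified by C18 HPLC with a three-step phosphoric acid/MeCN gradient, UV 248 nm. Result expressed as total urinary penciclovir, % of dose.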

Rattus norvegicus = species: Rattus norvegicus; assay: The total amount of penciclovir recovered in the urine over a 48-h period was determined by HPLC using a C18 reversed-phase column in rat.; format: ADME, organism-based; conditions: in vivo; how it was run: as §1
[1] = Half-life by the HPLC using a C18 reversed-phase column at pH 6.0 (sodium phosphate buffer) and 37 degree C.; format: ADME
How it was run: (§2)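 Compound at 125 μM final (from 2.5 mM stock) incubated at 37 °C in HCl/NaCl buffer pH 1.2 or sodium phosphate buffer pH 6.0, 7.4 or 8.0. Aliquots taken at intervals were diluted into 0.1 M phosphate pH 7.0 and run isocratically on a C18 column with 0.1% phosphoric acid/MeCN eluents. Half-life calculated from remaining parent concentration.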

[2] = Half-life by the HPLC using a C18 reversed-phase column at pH 8..0(sodium phosphate buffer) and 37 degree C.; format: ADME; how it was run: as §2
[3] = Half-life by the HPLC using a C18 reversed-phase column at pH 7.4(sodium phosphate buffer) and 37 degree C.; format: ADME; how it was run: as §2
[4] = Half-life by the HPLC using a C18 reversed-phase column at pH 1.2 (HC/NaCl buffer) and 37 degree C.; format: ADME; conditions: HCl/NaCl buffer; how it was run: as §2
[5] = Solubility at 20 degree C was determined by the comparison of th UV absorbance of the saturated solution of each compound at 290 nm with that of the standard curve.

Structure (SMILES) | CC50 (Vero) [µM] | EC50 (Human alphaherpesvirus 1) [µM] | Urinary penciclovir recovery over 48 h (% of dose) (Mus musculus) [%] | urinary penciclovir recovery, % of dose (Rattus norvegicus) [%] | half-life [1] [days] | half-life [2] [days] | half-life [3] [days] | half-life [4] [days] | solubility at 0.29 µM [5] [mg/mL]
CC(=O)OCC(CCn1cnc2cnc(N)nc21)COC(C)=O [FAMCICLOVIR] | > 500 | > 125 | 48 | 40 |  |  |  |  | 
Nc1ncc2ncn(CCC3COC(=O)OC3)c2n1 | > 500 | > 125 | 27 | 15 | 2.6 | 0.07 | 0.12 |  | 
CCCCCOC(=O)OCC(CO)CCn1cnc2cnc(N)nc21 (configuration not stated) | > 500 | > 125 | 47 | 38 | 17 | 5 | 7 | 25 | 4.2 (≈ 12 mM)
CCCCOC(=O)OCC(CO)CCn1cnc2cnc(N)nc21 (configuration not stated) | > 500 | > 125 | 38 | 41 | 74 | 5 | 11 | 29 | 15 (≈ 44.5 mM)
Nc1nc2c(ncn2CCC(CO)CO)c(=O)[nH]1 [PENCICLOVIR] | > 500 | 8.65 | 3 | 9 |  |  |  |  | 
CCCOC(=O)OCC(CO)CCn1cnc2cnc(N)nc21 (configuration not stated) | > 500 | > 125 | 51 | 34 | 89 | 4 | 10 | 29 | 68 (≈ 210 mM)
COC(=O)OCC(CO)CCn1cnc2cnc(N)nc21 (configuration not stated) | > 500 | > 125 | 45 | 39 | 18 | 0.5 | 1 | 23 | 14.1 (≈ 47.7 mM)
CC(C)CCOC(=O)OCC(CO)CCn1cnc2cnc(N)nc21 (configuration not stated) | 357 | > 125 | 51 | 40 | 65 | 6 | 11 | 24 | 5.6 (≈ 15.9 mM)
CC(C)OC(=O)OCC(CO)CCn1cnc2cnc(N)nc21 (configuration not stated) | > 500 | > 125 | 53 | 40 | > 200 | 26 | 61 | 88 | 139 (≈ 429 mM)
CCOC(=O)OCC(CO)CCn1cnc2cnc(N)nc21 (configuration not stated) | > 500 | > 125 | 50 | 40 | 112 | 3 | 7 | 35 | 20 (≈ 64.7 mM)
CC(C)COC(=O)OCC(CO)CCn1cnc2cnc(N)nc21 (configuration not stated) | > 500 | > 125 | 38 | 37 | 87 | 8 | 17 | 28 | 1.5 (≈ 4.45 mM)

From ChEMBL document CHEMBL1131079, “Synthesis and evaluation of 2-amino-9-(3-hydroxymethyl-4-alkoxycarbonyloxybut-1-yl)purines as potential prodrugs of penciclovir” (J Med Chem, 1998)
